According to ChEMBL document CHEMBL4219079, “Design, synthesis, and evaluation of the antiproliferative activity of hydantoin-derived antiandrogen-genistein conjugates” (Bioorg Med Chem, 2018):
Calls of active or inactive are those of the source. No cut-off for these calls is given here.

Legend:
[1] = species: Homo sapiens; test: Inhibition of HDAC6/HSP90 in human LNCAP cells assessed as downregulation of AR protein level at 2.5 uM after 24 hrs by Western blot method; assay type: cell-based
Method in brief: (§1)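 LNCaP seeded at 10^6 cells/dish 24 h before a 24 h compound treatment, with DMSO as control. Lysates were made in CelLyticM with protease inhibitors and quantified by Bradford. Equal protein was run on SDS-PAGE at 100 V for 2 h, transferred to nitrocellulose, and probed for AR, with actin as loading control.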

[2] = test system: LNCaP; test: Antiproliferative activity against human LNCAP cells assessed as cell survival at 100 uM after 72 hrs in presence of enzalutamide by MTS assay relative to control; assay type: functional; details: read-out: Survival
Method in brief: (§2)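 LNCaP (phenol-red free RPMI-1640) or DU145 (EMEM), each with 10% FBS and penicillin/streptomycin, at 37 °C in 5% CO2. Cells seeded at 4,500 per well and exposed to compound in triplicate for 72 h. Viability read by MTS. Curves are the average of triplicate experiments, with IC50 taken from curve fitting.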

[3] = test system: LNCaP; test: Cell cycle arrest in human LNCAP cells assessed as accumulation at S phase at 25 uM after 24 hrs by propidium iodide staining based flow cytometry (reference value: 37.5%); assay type: functional
[4] = test system: LNCaP; test: Cell cycle arrest in human LNCAP cells assessed as accumulation at G2 phase at 25 uM after 24 hrs by propidium iodide staining based flow cytometry (reference value: 9.83%); assay type: functional
[5] = test system: LNCaP; test: Cell cycle arrest in human LNCAP cells assessed as accumulation at less G1 phase at 25 uM after 24 hrs by propidium iodide staining based flow cytometry (reference value: 1.5%); assay type: functional
[6] = test system: LNCaP; test: Cell cycle arrest in human LNCAP cells assessed as accumulation at greater G2 phase at 25 uM after 24 hrs by propidium iodide staining based flow cytometry (reference value: -0.37%); assay type: functional
[7] = test system: LNCaP; test: Cell cycle arrest in human LNCAP cells assessed as accumulation at G1 phase at 25 uM after 24 hrs by propidium iodide staining based flow cytometry (reference value: 52.4%); assay type: functional
[8] = test system: DU-145; test: Antiproliferative activity against human DU145 cells after 72 hrs in presence of enzalutamide by MTS assay; assay type: functional, cell-based
Method in brief: (§3)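 Seeded at 4,500 cells per well and exposed to compound in triplicate for 72 h. LNCaP were cultured in phenol-red-free RPMI-1640 and DU145 in EMEM, each with 10% FBS and penicillin/streptomycin, at 37 °C under 5% CO2. Viability was read by MTS. IC50 came from dose-response curve fitting. For combination lines, genistein was given together with enzalutamide.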

[9] = test system: LNCaP; test: Antiproliferative activity against human LNCAP cells after 72 hrs in presence of enzalutamide by MTS assay; assay type: functional, cell-based; method in brief: as §3
[10] = test system: CWR22R; test: Antiproliferative activity against human 22Rv1 cells harboring truncated AR at 50 uM after 72 hrs by MTS assay relative to control; assay type: functional
Method in brief: (§4)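 PC3, C4-2 and 22Rv1 prostate cancer cells treated in serum-fed medium with a range of doses, up to 50 μM. Growth read at 72 h post-treatment by MTS assay as percent of control. Data are averages of two independent experiments, each done in duplicate.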

[11] = test system: LNCaP; test: Antiproliferative activity against human LNCAP cells; assay type: functional, cell-based
[12] = test system: PC-3; test: Antiproliferative activity against human AR negative PC3 cells at 50 uM after 72 hrs by MTS assay relative to control; assay type: functional; method in brief: as §4
[13] = test system: LNCaP; test: Antiproliferative activity against human LNCAP cells after 72 hrs by MTS assay; assay type: functional, cell-based; method in brief: as §3
[14] = test system: LNCaP C4-2; test: Antiproliferative activity against human AR positive C4-2 cells at 50 uM after 72 hrs by MTS assay relative to control; assay type: functional; method in brief: as §4
[15] = test system: CWR22R; test: Antiproliferative activity against human 22Rv1 cells harboring truncated AR up to 25 uM after 72 hrs by MTS assay; assay type: functional, cell-based; method in brief: as §4
[16] = test system: DU-145; test: Antiproliferative activity against human DU145 cells after 72 hrs by MTS assay; assay type: functional, cell-based; method in brief: as §3
[17] = test system: PC-3; test: Antiproliferative activity against human AR negative PC3 cells at 2.5 uM after 72 hrs by MTS assay relative to control; assay type: functional; method in brief: as §4
[18] = test system: CWR22R; test: Antiproliferative activity against human 22Rv1 cells harboring truncated AR at 1.25 uM after 72 hrs by MTS assay relative to control; assay type: functional; method in brief: as §4
[19] = test system: LNCaP; test: Cell cycle arrest in human LNCAP cells assessed as accumulation at G1 phase at 2.5 uM after 24 hrs by propidium iodide staining based flow cytometry (reference value: 52.4%); assay type: functional
[20] = test system: LNCaP C4-2; test: Antiproliferative activity against human AR positive C4-2 cells at 1.25 uM after 72 hrs by MTS assay relative to control; assay type: functional; method in brief: as §4
[21] = test system: LNCaP; test: Cell cycle arrest in human LNCAP cells assessed as accumulation at S phase at 2.5 uM after 24 hrs by propidium iodide staining based flow cytometry (reference value: 37.5%); assay type: functional
[22] = test system: LNCaP; test: Downregulation of AR protein level in human LNCAP cells after 24 hrs by Western blot method; assay type: functional, cell-based; method in brief: as §1
[23] = test system: DU-145; test: Antiproliferative activity against human DU145 cells assessed as cell survival up to 100 uM after 72 hrs by MTS assay relative to control; assay type: functional; method in brief: as §2
[24] = test system: LNCaP; test: Antiproliferative activity against human LNCAP cells assessed as cell survival up to 100 uM after 72 hrs by MTS assay relative to control; assay type: functional; method in brief: as §2
[25] = test system: LNCaP; test: Cell cycle arrest in human LNCAP cells assessed as accumulation at G2 phase at 2.5 uM after 24 hrs by propidium iodide staining based flow cytometry (reference value: 9.83%); assay type: functional
[26] = test system: LNCaP; test: Cell cycle arrest in human LNCAP cells assessed as accumulation at S phase at 5 uM after 24 hrs by propidium iodide staining based flow cytometry (reference value: 37.5%); assay type: functional
[27] = test system: LNCaP; test: Cell cycle arrest in human LNCAP cells assessed as accumulation at greater G2 phase at 5 uM after 24 hrs by propidium iodide staining based flow cytometry (reference value: -0.37%); assay type: functional
[28] = test system: LNCaP; test: Cell cycle arrest in human LNCAP cells assessed as accumulation at less G1 phase at 2.5 uM after 24 hrs by propidium iodide staining based flow cytometry (reference value: 1.5%); assay type: functional
[29] = test system: LNCaP; test: Cell cycle arrest in human LNCAP cells assessed as accumulation at G1 phase at 5 uM after 24 hrs by propidium iodide staining based flow cytometry (reference value: 52.4%); assay type: functional
[30] = test system: LNCaP; test: Downregulation of AR protein level in human LNCAP cells at 1.25 to 2.5 uM after 24 hrs in presence of proteasome inhibitor bortezomib by Western blot method; assay type: functional, cell-based
Method in brief: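 LNCaP seeded at 10^6 cells/dish and pretreated with bortezomib at 20 nM or 40 nM for 2 h. Cells were then exposed to compound for 24 h. AR protein was assessed by immunoblot after Bradford-normalized SDS-PAGE (100 V, 2 h) and nitrocellulose transfer, with actin as loading control.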

[31] = test system: LNCaP; test: Cell cycle arrest in human LNCAP cells assessed as accumulation at less G1 phase at 5 uM after 24 hrs by propidium iodide staining based flow cytometry (reference value: 1.5%); assay type: functional
[32] = test system: LNCaP; test: Cell cycle arrest in human LNCAP cells assessed as accumulation at greater G2 phase at 2.5 uM after 24 hrs by propidium iodide staining based flow cytometry (reference value: -0.37%); assay type: functional
[33] = test system: LNCaP; test: Cell cycle arrest in human LNCAP cells assessed as accumulation at G2 phase at 5 uM after 24 hrs by propidium iodide staining based flow cytometry (reference value: 9.83%); assay type: functional
[34] = test system: LNCaP; test: Cell cycle arrest in human LNCAP cells assessed as accumulation at less G1 phase at 40 uM after 24 hrs by propidium iodide staining based flow cytometry (reference value: 1.5%); assay type: functional
[35] = test system: LNCaP; test: Cell cycle arrest in human LNCAP cells assessed as accumulation at greater G2 phase at 40 uM after 24 hrs by propidium iodide staining based flow cytometry (reference value: -0.37%); assay type: functional
[36] = test system: LNCaP; test: Cell cycle arrest in human LNCAP cells assessed as accumulation at G2 phase at 40 uM after 24 hrs by propidium iodide staining based flow cytometry (reference value: 9.83%); assay type: functional
[37] = test system: LNCaP; test: Cell cycle arrest in human LNCAP cells assessed as accumulation at S phase at 40 uM after 24 hrs by propidium iodide staining based flow cytometry (reference value: 37.5%); assay type: functional
[38] = test system: LNCaP; test: Cell cycle arrest in human LNCAP cells assessed as accumulation at G1 phase at 40 uM after 24 hrs by propidium iodide staining based flow cytometry (reference value: 52.4%); assay type: functional

What does the source list for `O=c1c(-c2ccc(O)cc2)coc2cc(O)cc(O)c12` [GENISTEIN]?
inhibition [1]: Active; viability at 100 µM [2]: 40%; Activity [3]: 52.5%; Activity [4]: 9.34%; Activity [5]: -0.34%; Activity [6]: 0.21%; Activity [7]: 37.1%; Activity [8]: Dose-dependent effect; IC50 [9]: 31.7 µM; Activity [10]: 40%; IC50 [11]: 10 to 40 µM; Activity [12]: 40%; IC50 [13]: 24 µM; Activity [14]: 40%

`CNC(=O)c1ccc(N2C(=S)N(c3ccc(C#N)c(C(F)(F)F)c3)C(=O)C2(C)C)cc1F` was tested. Which Activity [15] did it give?
Its Activity is “Active”.

How did the Activity [16] turn out when `CC1(C)C(=O)N(c2ccc(C#N)c(C(F)(F)F)c2)C(=S)N1c1ccc(-c2cn(CCOc3cc(O)c4c(=O)c(-c5ccc(O)cc5)coc4c3)nn2)cc1` was run?
Its Activity is “inactive”.

And the Activity [13]?
Its Activity is “inactive”.

For `CC1(C)C(=O)N(c2ccc(C#N)c(C(F)(F)F)c2)C(=S)N1c1ccc(-c2cn(CCOCCOCCOCCOCCOCCOCCOCCOc3cc(O)c4c(=O)c(-c5ccc(O)cc5)coc4c3)nn2)cc1`, which Activity [16] is on record?
Its Activity is “inactive”.

And the Activity [13]?
Its Activity is “inactive”.

What does the source list for `CC1(C)C(=O)N(c2ccc(C#N)c(C(F)(F)F)c2)C(=S)N1Cc1ccc(-c2cn(CCOc3cc(O)c4c(=O)c(-c5ccc(O)cc5)coc4c3)nn2)cc1`?
Activity [16]: inactive; Activity [13]: inactive

For `CC1(C)C(=O)N(c2ccc(C#N)c(C(F)(F)F)c2)C(=O)N1CCCCc1cn(CCOCCOCCOCCOCCOCCOCCOCCOc2cc(O)c3c(=O)c(-c4ccc(O)cc4)coc3c2)nn1`, which Activity [17] is on record?
The Activity was 5 - 10%.

What about the Activity [18] of the same compound?
Its Activity is 15 - 20%.

And the Activity [19]?
Its Activity is 34%.

What about the Activity [20] of the same compound?
Its Activity is 50%.

And the Activity [21]?
The Activity was 54.7%.

What about the Activity [22] of the same compound?
The Activity was “Dose-dependent effect”.

What about the Survival [23] of the same compound?
Its Survival is less than 40%.

What about the Survival [24] of the same compound?
The Survival was less than 40%.

And the Activity [25]?
Its Activity is 10.6%.

And the Activity [26]?
Its Activity is 50.8%.

What about the IC50 ([16]; DU-145, 72 h) of the same compound?
The IC50 was 3.4 µM.

What about the IC50 [13] of the same compound?
Its IC50 is 1.4 µM.

And the Activity [27]?
The Activity was -0.63%.

And the Activity [28]?
The Activity was -0.094%.

And the Activity [29]?
The Activity was 39.2%.

And the Activity [30]?
Its Activity is “Active”.

What about the Activity [31] of the same compound?
Its Activity is -0.92%.

And the Activity [32]?
The Activity was 0.55%.

And the Activity [33]?
The Activity was 11.3%.

How did the Activity [16] turn out when `CC1(C)C(=O)N(c2ccc(C#N)c(C(F)(F)F)c2)C(=O)N1CCCCc1cn(CCOc2cc(O)c3c(=O)c(-c4ccc(O)cc4)coc3c2)nn1` was run?
The Activity was “inactive”.

And the Activity [13]?
The Activity was “inactive”.

What does the source list for `CC1(C)C(=O)N(c2ccc(C#N)c(C(F)(F)F)c2)C(=S)N1Cc1ccc(-c2cn(CCOCCOCCOCCOCCOCCOCCOCCOc3cc(O)c4c(=O)c(-c5ccc(O)cc5)coc4c3)nn2)cc1`?
Activity [16]: inactive; Activity [13]: inactive

For `C#CCCCCN1C(=O)N(c2ccc(C#N)c(C(F)(F)F)c2)C(=O)C1(C)C`, which Activity [34] is on record?
Its Activity is -0.44%.

And the Activity [35]?
The Activity was -0.21%.

What about the Activity [36] of the same compound?
Its Activity is 13.4%.

What about the Activity [37] of the same compound?
The Activity was 54.2%.

And the Activity [38]?
Its Activity is 33.1%.
